# PREPL inhibitor = PREPL enzyme inhibitors, primary screen, biochemical, fluorescence polarization; Prolyl endopeptidase-like (Homo sapiens), Q4J6C6; recombinant PREPL, fluorescence polarization activity-based probe; inhibition, % at 5.96 µM; 0.68% of 320,000 active; in the data active = inhibition above about 43%;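 note: 0% = enzyme with DMSO and 100% = wells lacking enzyme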
# Target sequence (Q4J6C6 whole entry, looked up): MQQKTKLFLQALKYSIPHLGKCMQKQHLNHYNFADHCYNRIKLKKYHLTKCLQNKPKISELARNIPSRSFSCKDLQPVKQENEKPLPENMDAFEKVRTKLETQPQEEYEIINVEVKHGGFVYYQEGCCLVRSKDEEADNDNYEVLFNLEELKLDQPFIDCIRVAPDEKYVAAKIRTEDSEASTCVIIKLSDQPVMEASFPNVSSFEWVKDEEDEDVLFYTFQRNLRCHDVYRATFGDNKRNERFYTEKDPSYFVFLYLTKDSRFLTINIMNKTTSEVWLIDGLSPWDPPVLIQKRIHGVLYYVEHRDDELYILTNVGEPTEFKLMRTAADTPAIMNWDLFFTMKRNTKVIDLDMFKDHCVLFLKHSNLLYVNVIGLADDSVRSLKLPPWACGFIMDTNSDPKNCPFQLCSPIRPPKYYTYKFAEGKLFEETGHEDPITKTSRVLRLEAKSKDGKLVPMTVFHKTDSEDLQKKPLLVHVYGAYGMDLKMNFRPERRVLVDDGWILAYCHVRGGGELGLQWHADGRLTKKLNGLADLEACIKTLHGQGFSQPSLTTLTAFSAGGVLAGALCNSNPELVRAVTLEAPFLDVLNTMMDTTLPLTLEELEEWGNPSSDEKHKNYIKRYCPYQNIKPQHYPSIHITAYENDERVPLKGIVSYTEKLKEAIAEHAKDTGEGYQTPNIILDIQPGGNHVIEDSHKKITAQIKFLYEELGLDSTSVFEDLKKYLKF
# NR3A LBD binder = binders of NR3A ligand-binding domain, primary screen, biophysical, differential scanning fluorimetry, uHTS; Glutamate receptor ionotropic, NMDA 3A (GRIN3A) ligand-binding domain; NR3A LBD differential scanning fluorimetry, Tm shift; 0% = protein alone, 100% = glycine-bound protein; Tm shift relative to glycine control, % at 25 µM; 2.5% of 340,000 active;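 active = melting temperature shift of at least 10% of the positive control shift, at one fixed dose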
# CHOP inh = inhibitors of CHOP promoter induction, primary screen, cell-based, unfolded protein response, luciferase reporter; CHO-K1 CHOP-promoter luciferase, tunicamycin-induced, 15-18 h; inhibition, % at 10 µM; 3.8% of 220,000 active;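 active = compounds that reduced the stress-induced luciferase reporter signal by more than about 70% of percent inhibition, limit read from the data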;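 note: 0% = tunicamycin plus vehicle and 100% = wells without tunicamycin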
# Beta cell apopt = inhibitors of cytokine-induced beta cell apoptosis, primary screen, luminescence; protection from apoptosis, % (test concentration not listed); INS-1E cytokine-induced death, ATP luminescence, 48 h; percent of positive-control rescue, neutral wells zero; 0.8% of 300,000 active;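 active = Every replicate reaches about 75%, or at least half do and their mean reaches it too, limit read from the data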;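 note: 0% = cytokine-treated negative control wells and 100% = positive control rescue; higher means more ATP so stronger rescue from cytokine killing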
# CSC inhib = cancer stem cell viability inhibitors, primary screen, luminescence; cancer stem cell-like cells viability; inhibition, % at 7.5 µM; 1.1% of 300,000 active; AID 2717, 2010; in the data active = inhibition above about 75%; tested in HMLE shEcad cells
# T cruzi repl = inhibitors of intracellular T. cruzi growth, primary screen, luminescence, NIH3T3 host cells; T. cruzi beta-gal in NIH3T3, 90 h; inhibition, % (no concentration beside the values); 1.4% of 300,000 active; AID 1885, 2009;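 active = mean inhibition across valid replicates above about 55%, limit read from the data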;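 note: signal also drops with host cell toxicity which is not excluded here; 0% = plate median of DMSO wells and 100% = zero luminescence signal; higher percent means less beta-gal luminescence so fewer parasites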
#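 Assay system: NIH/3T3 host cells with β-galactosidase reporter T. cruzi; input: 5,000 host fibroblasts per well; compound: single 50 nL compound addition per well in DMSO; timing: ≥90 h infection period, 3 h prior cell attachment; measured by: GalScreen β-gal luminescence, detergent lysis, 60 min; evaluation: percent inhibition of parasite-derived β-gal signal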
# * = called active by the depositor; ? = inconclusive; . = not tested or not shown. Compounds with a hit are over-represented: about 6.7% of the library has one in this group of screens.
SMILES,PREPL inhibitor,NR3A LBD binder,CHOP inh,Beta cell apopt,CSC inhib,T cruzi repl
Cc1nn(-c2ccccc2)c(Cl)c1C(=O)NC1CCCCC1,18,0,3,-2,-4,-11
COc1ccc(NS(=O)(=O)c2cccc(C(=O)NCC(c3cccs3)N3CCOCC3)c2)cc1 (centres undefined),3,1,.,-2,-6,.
Cc1ccc(OCC(=O)N2CCN(S(=O)(=O)c3ccc(Cl)cc3)CC2)c([N+](=O)[O-])n1,2,1,2,-7,-8,29
CN1CCN(CCCNC(=O)c2cc3c(-c4ccc(Cl)cc4)nn(C)c3s2)CC1,-42,2,-6,.,.,32
Cc1ccc(CNC(=O)[C@H](C)[C@H]2C[C@]2(C)[C@H](NC(=O)OCc2ccccc2)c2ccccc2)o1,-14,-1,33,-5,11,-3
Cc1ccc(SCCNC(=S)Nc2cc(C)ccc2C)cc1,4,-5,53,9,3,5
CCCSCCCNC(=O)CN1C(=O)COc2ccc(S(=O)(=O)N3CCCC3)cc21,9,1,.,.,.,-2
CCOC(=O)c1nnn(-c2nc(N3CCCC3)nc(N3CCCC3)n2)c1-c1ccccc1,7,-2,89*,-1,18,29
O=C(CCCn1c(=O)oc2ccccc21)Nc1ccccc1,.,-5,.,.,.,.
COc1ccc(C(=O)Nc2ccc(NC(=O)c3cccc(OC)c3)cn2)cc1,13,38*,.,-4,-1,-3
CN(C)S(=O)(=O)c1ccc(C(=O)NNC(=O)C2COc3ccccc3O2)cc1 (centres undefined),-4,0,-11,-3,.,-30
O=C(O)CCSc1nnc(-c2ccc3c(c2)OCO3)o1,-10,-1,86*,-5,2,-11
O=C(CSc1ncnc2c1oc1ccccc12)Nc1cccc(Cl)c1,-1,6,66,.,2,20
COc1ccc(/C=N/NC(=O)CSc2nnc(CCCc3ccc(OC)c(C)c3)o2)cc1,-9,-1,70*,3,.,-6
c1ccc(-c2c[n+]3c(n2-c2ccccc2)SCC3)cc1,7,5,-1,24,-7,55*
CC(/C=C1\SC(=S)N(NC(=O)c2ccncc2)C1=O)=C\c1ccccc1,9,20*,7,7,17,-19
Cc1ccc(NC(=O)Cn2nnc(-c3ccccc3NC(=O)c3cccs3)n2)cc1,2,20*,.,17,-10,22
OCc1ccc(O)c2ncccc12,7,-2,13,107*,-3,48
CCN1CCN(CCNC(=O)c2ccc(/C=C3/Sc4ccccc4N(Cc4cccc(Cl)c4)C3=O)cc2)CC1,-13,-6,33,9,?,61*
Cc1cccc(CN2C(=O)[C@@H]3Cc4c([nH]c5ccccc45)C(C)(C)N3C2=O)c1,8,-2,.,.,76*,17
Cn1cccc1Cc1nnc(SCC(=O)Nc2nc3ccccc3s2)n1CCc1ccccc1,-2,-3,95*,.,-23,.
CCCCC1=CC2=C(c3ccco3)C(=O)C(C)(OC(=O)c3ccc(OC)cc3)C(=O)C2=CN1CCCCO (centres undefined),11,-3,12,-6,5,-12
c1ccc(Cn2c3ccccc3c3nnc(SCCN4CCCCC4)nc32)cc1,-2,1,-5,-29,71,69*
COc1ccc2oc(=O)c(-c3csc(Nc4cccc(O)c4)n3)cc2c1,36,27*,0,.,.,4
CCC(CC)c1nnc(NC(=O)C2=NNC(=O)CC2)s1,7,0,-7,-2,-1,-13
SMILES,PREPL inhibitor,NR3A LBD binder,CHOP inh,Beta cell apopt,CSC inhib,T cruzi repl
CC(C)(C)N(Cc1ccccc1)C(=O)c1ccc(Cl)cc1[N+](=O)[O-],6,0,34,10,-4,-3
CC(=O)Nc1ccc(NC(=O)CN(c2cccc([N+](=O)[O-])c2)S(C)(=O)=O)cc1,5,-11,10,108*,-17,-2
O=C(/C=C/c1ccnc2ccccc12)c1cccs1,-2,-10,-13,-5,86*,6
Brc1cccc(CSc2nnc(-c3ccncc3)o2)c1,-7,-3,50,-7,21,.
CCOCCCNC(=O)C(NC(=O)Cc1cccs1)c1ccccc1 (centres undefined),-4,2,19,1,-12,-10
CCCOc1ccc(C2CC(=O)Nc3cc(OC)c(OC)cc32)cc1 (centres undefined),.,-2,.,-1,-7,-11
Cc1cc(C)c(C#N)c(SCC(=O)c2ccc(Cl)cc2Cl)n1,7,-4,38,10,42,75*
Fc1ccccc1CNC(=S)Nc1cccc(C(F)(F)F)c1,-16,14*,51,2,18,7
Cc1c(NC(=O)c2ccccc2)cccc1[N+](=O)[O-],2,-2,3,0,-3,-8
O=C1CC(NC(=O)C(F)(F)F)=NN1c1ccccc1,9,-1,11,-10,3,-17
COc1ccc(CCNC(=O)c2ccccc2C(=O)NCCc2ccc(OC)cc2)cc1,5,-1,.,5,-10,-11
O=C(O)c1cc(S(=O)(=O)Nc2ccccc2C(=O)O)ccc1O,0,-8,-10,1,5,-10
Cc1cc(C)c(C(=O)c2ccc(C(=O)NC(C)(C)C)cc2)c(C)c1,11,-2,64,0,7,13
N#CCCn1cc(/C=C2\NC(=S)N(c3ccccc3)C2=O)c(-c2ccc(F)cc2)n1,-1,10*,79*,.,-10,-6
CN(C)S(=O)(=O)c1cccc(C(=O)Nc2ccc(C(=O)Nc3cccc(S(N)(=O)=O)c3)cc2)c1,-2,21*,.,5,-14,.
Cc1cc(C(=O)OCC(=O)N2CCC(c3ccccc3)=N2)ccc1[N+](=O)[O-],5,1,.,1,-9,2
O=C(CNc1ccccc1)N/N=C/c1ccc2c(c1)OCO2,3,-1,21,2,-6,-19
O=C(NN=Cc1ccc2c(c1)OCO2)NN=Cc1ccc2c(c1)OCO2,.,26*,.,.,.,.
Oc1cccc(/C=N/n2c(C3CCCCC3)n[nH]c2=S)c1,-8,-3,.,-7,-12,-7
CCOC(=O)c1ccc(NC(=O)Nc2ccc3c(c2)OCCO3)cc1,24,14*,-2,5,-10,17
COc1cccc(CN(CC2CCCO2)S(=O)(=O)c2ccc(-n3cnnn3)c(OC)c2)c1 (centres undefined),-1,10*,17,-11,-7,5
CCCn1c(N)c(N(CCOC)C(=O)c2cc(S(=O)(=O)N3CCCCCC3)ccc2OC)c(=O)[nH]c1=O,3,-3,.,-1,-17,1
Cc1cc(N2CCN(C)CC2)nc2ccc(NC(=S)N3CCC4(CC3)OCCO4)cc12,30,0,36,-6,6,47

# Compound activity deposited in PubChem by several laboratories.
